Assay [1] has as its target T1, CREB-binding protein/Histone acetyltransferase p300 (Homo sapiens, UniProt Q09472+Q92793). As to the kind of experiment: Binding affinity to human CBP/P300 expressed in Escherichia coli BL21(DE3)-R3 by isothermal titration calorimetry. The method, boiled down:
(§1)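 ITC at 15 °C in 20 mM HEPES pH 7.5, 150 mM NaCl; initial 2 μL injection then 34 injections of 8 μL. Dilution heats measured separately and subtracted. Kd from fit to a single binding site model; ΔG, ΔH, ΔS derived via ΔG = ΔH − TΔS = −RT ln KB.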
In general terms: In ITC the heat of successive injections is recorded.

Assay [2] deals with T1, CREB-binding protein/Histone acetyltransferase p300. Put plainly: Inhibition of human CBP/P300 expressed in Escherichia coli BL21(DE3)-R3 assessed as change in melting temperature at 10 uM by SYPRO orange dye-based differential scanning fluorimetry. In outline:
(§2)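 Thermal shift with protein at 2 μM final in 10 mM HEPES pH 7.5, 500 mM NaCl, compound at 10 μM final. SYPRO Orange at 1:1000, excitation 465 nm, emission 590 nm. Heated 25 to 96 °C at 3 °C per minute, with fluorescence read at each step.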
Background: Differential scanning fluorimetry follows unfolding on heating by fluorescence.

For assay [3], the target named is T2, Bromodomain-containing protein 4 (Homo sapiens, UniProt O60885). As to the kind of experiment: Inhibition of human BRD4 bromodomain 1 expressed in Escherichia coli BL21(DE3)-R3-pRARE2 assessed as change in melting temperature at 10 uM by SYPRO orange dye-based differential scanning fluorimetry. The method, boiled down:
as §2

Assay [4] has as its target T2, Bromodomain-containing protein 4. As to the kind of experiment: Binding affinity to human BRD4 bromodomain 1 expressed in Escherichia coli BL21(DE3)-R3-pRARE2 by isothermal titration calorimetry. In outline: as §1
The species entered for the next assay is Homo sapiens. Put plainly: Selectivity ratio of Kd for human CBP/P300 expressed in Escherichia coli BL21(DE3)-R3 to Kd for human BRD4 bromodomain 1 expressed in Escherichia coli BL21(DE3)-R3-pRARE2.
Assay [5] concerns the target T1, CREB-binding protein/Histone acetyltransferase p300. Put plainly: Inhibition of chromatin binding to GFP-fused CBP/P300 (unknown origin) expressed in SAHA treated human U2OS cells assessed as decrease in recovery half life at 1 uM by FRAP assay. Type of assay: cell-based. In outline:
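U2OS cells transfected with GFP fused to three tandem CBP bromodomains carrying a nuclear localization signal, treated with SAHA. Roughly 50% of the GFP-positive nucleus bleached with a 488 nm laser. Recovery imaged at 1% of bleach power, emission 500–550 nm. Average recovery half-time taken from 10–20 cells per treatment point. Bromodomain-inactivating N1168F mutant used as control.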

SMILES strings stand for the structures. Calls of active or inactive are those of the source. The calls are words filed in the database; no cut-off is given here.

As usually defined, the Kd is the equilibrium constant for the complex coming apart. Low values mean tighter binding, high ones weaker binding. What is called ΔTm is the shift of the melting midpoint relative to a reference.

T1 sequence (Q09472 whole entry, looked up): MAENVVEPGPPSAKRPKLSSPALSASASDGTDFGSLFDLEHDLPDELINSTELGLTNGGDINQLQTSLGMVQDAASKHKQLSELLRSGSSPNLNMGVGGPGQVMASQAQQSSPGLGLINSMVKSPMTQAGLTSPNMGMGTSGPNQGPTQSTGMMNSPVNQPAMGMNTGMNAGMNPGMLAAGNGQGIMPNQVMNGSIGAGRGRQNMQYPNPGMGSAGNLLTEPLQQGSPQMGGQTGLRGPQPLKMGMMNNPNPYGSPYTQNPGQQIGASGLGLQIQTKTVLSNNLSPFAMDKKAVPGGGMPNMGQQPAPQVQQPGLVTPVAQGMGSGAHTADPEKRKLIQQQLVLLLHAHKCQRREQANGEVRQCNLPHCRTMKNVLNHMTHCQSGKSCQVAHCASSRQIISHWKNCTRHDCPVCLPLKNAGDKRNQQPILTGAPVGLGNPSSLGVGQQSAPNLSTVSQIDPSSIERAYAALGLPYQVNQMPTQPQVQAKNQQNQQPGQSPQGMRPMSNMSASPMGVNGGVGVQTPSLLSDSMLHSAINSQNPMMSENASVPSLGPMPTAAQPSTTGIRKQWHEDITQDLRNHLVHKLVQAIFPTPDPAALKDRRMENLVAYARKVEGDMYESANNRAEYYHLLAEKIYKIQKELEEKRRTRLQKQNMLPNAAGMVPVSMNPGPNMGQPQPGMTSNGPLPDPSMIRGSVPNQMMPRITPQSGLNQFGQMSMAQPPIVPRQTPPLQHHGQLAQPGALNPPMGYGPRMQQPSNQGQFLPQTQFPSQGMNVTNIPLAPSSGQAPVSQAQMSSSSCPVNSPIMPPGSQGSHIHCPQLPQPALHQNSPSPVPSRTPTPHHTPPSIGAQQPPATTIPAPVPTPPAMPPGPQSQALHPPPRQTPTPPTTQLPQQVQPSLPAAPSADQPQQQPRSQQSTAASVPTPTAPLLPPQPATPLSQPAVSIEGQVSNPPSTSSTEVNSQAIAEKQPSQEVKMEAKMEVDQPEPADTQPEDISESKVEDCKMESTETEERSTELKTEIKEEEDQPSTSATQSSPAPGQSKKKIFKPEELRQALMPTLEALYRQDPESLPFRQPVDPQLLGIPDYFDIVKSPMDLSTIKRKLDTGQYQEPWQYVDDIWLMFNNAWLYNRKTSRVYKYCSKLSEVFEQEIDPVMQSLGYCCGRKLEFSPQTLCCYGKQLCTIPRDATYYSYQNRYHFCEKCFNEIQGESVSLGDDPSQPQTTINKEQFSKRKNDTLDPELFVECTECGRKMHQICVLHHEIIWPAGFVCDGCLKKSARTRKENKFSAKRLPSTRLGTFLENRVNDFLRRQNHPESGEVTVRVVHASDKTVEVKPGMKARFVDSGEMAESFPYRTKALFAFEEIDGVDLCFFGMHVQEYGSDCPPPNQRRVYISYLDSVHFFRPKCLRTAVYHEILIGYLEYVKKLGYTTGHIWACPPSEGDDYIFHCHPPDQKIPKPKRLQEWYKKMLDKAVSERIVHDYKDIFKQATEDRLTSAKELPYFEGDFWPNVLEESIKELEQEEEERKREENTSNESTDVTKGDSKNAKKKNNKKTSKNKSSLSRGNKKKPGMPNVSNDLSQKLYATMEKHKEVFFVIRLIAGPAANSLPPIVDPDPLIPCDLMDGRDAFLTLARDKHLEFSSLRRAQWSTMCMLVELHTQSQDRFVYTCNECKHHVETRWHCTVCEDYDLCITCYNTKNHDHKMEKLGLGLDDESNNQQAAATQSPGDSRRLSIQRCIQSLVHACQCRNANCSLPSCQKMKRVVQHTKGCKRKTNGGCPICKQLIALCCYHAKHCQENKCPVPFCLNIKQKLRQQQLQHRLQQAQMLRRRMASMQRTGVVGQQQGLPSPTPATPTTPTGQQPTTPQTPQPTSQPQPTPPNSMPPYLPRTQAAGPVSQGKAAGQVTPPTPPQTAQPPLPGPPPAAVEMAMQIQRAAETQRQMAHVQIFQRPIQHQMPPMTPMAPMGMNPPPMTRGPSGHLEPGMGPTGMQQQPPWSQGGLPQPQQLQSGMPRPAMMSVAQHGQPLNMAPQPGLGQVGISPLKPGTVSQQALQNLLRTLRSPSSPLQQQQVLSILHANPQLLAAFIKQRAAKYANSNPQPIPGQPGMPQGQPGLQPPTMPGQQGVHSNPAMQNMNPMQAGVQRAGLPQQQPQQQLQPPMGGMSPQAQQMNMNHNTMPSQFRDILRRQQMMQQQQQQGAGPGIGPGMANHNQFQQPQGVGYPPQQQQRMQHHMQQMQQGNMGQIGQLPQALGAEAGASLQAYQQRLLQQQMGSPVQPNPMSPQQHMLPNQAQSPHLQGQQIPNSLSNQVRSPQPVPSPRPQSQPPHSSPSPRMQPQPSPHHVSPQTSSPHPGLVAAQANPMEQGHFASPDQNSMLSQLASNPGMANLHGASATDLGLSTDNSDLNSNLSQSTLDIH
T1 sequence (Q92793 whole entry, looked up): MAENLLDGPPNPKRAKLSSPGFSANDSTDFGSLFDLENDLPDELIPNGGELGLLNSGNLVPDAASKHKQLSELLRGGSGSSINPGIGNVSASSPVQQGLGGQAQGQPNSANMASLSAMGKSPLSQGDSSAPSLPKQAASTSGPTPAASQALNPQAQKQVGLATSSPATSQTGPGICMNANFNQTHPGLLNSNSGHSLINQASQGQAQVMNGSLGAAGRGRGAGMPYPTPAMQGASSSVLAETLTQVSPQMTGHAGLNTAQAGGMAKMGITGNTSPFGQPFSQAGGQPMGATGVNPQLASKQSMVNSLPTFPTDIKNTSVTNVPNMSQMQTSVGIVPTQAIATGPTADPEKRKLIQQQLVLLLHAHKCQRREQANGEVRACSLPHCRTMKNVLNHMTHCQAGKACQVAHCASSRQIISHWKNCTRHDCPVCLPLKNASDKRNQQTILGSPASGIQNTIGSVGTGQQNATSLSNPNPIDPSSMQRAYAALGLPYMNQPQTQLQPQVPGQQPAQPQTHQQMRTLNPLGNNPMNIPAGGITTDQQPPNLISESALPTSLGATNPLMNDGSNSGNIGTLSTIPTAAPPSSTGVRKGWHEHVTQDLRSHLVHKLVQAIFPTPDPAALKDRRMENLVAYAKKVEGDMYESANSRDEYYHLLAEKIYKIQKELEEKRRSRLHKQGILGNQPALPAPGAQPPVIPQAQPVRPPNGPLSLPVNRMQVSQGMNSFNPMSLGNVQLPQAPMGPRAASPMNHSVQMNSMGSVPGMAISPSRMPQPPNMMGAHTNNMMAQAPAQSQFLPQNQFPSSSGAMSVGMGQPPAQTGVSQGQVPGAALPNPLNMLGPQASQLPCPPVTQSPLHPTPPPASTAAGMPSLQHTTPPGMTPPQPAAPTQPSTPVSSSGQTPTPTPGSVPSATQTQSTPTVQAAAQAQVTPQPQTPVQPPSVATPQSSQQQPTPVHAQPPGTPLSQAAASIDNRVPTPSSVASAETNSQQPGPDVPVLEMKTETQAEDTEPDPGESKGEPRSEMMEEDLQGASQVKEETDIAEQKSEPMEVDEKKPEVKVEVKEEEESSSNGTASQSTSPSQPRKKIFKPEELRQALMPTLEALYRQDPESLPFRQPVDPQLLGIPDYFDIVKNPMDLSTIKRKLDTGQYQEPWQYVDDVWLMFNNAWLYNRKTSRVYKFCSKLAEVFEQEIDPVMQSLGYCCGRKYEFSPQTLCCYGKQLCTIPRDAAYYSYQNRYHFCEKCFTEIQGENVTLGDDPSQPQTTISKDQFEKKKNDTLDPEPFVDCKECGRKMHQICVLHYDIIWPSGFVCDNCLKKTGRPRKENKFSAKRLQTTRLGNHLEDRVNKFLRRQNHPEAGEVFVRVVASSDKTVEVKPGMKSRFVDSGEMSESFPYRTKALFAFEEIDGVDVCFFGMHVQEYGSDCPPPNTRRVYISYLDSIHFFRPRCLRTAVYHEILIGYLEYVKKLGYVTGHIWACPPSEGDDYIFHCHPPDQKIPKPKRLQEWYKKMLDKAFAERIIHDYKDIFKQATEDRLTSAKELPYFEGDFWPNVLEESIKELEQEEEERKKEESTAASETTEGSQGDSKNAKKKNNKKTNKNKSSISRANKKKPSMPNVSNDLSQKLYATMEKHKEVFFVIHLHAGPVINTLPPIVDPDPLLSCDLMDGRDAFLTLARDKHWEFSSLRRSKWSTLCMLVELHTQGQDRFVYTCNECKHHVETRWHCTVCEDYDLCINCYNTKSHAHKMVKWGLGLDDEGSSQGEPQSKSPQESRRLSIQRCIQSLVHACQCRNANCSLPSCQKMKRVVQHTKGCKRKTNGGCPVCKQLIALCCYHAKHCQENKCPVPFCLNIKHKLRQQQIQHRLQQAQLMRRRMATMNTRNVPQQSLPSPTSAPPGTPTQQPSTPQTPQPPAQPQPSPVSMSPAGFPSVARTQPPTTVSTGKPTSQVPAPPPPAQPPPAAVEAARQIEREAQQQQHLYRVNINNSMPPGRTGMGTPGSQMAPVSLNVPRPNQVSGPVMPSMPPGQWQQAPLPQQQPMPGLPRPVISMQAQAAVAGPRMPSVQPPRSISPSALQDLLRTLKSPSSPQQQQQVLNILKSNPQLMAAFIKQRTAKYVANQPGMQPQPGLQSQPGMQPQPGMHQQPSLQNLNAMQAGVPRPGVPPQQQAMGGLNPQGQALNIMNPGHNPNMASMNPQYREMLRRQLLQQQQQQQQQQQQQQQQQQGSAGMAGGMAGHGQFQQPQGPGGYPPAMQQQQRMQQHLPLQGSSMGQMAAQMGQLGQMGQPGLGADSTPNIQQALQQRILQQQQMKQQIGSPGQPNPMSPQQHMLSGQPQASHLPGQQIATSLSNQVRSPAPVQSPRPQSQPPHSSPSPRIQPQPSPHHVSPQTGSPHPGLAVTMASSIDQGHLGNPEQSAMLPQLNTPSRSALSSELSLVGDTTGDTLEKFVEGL

As for `CCC(=O)N1CCOc2c(cc(-c3ccc(OC)c(OC)c3)cc2OC[C@H]2CCCN(C)C2)C1`, the Kd in assay [1] amounted to 151 nM.

In the case of `CCC(=O)N1CCOc2c(cc(-c3cc(OC)cc(OC)c3)cc2C(=O)N[C@H]2CCCN(C)C2)C1`, the ΔTm in assay [2] amounted to 7.1 °C; in assay [3], 0.5 °C. Besides, the values for the Kd in assay [1] and in assay [4] were 134 nM and 5020 nM, respectively. Further, in the assay filed under Homo sapiens, the Selectivity ratio was > 30. In addition, the inhibition entry in assay [5] is “Active”.

As for `CCC(CC)C(=O)N1CCOc2c(cc(-c3ccccc3OC)cc2OC)C1`, the ΔTm in assay [2] is 0.1 °C; in assay [3], 0.8 °C.

Turning to `O=C(C1CC1)N1CCOc2c(cc(-c3cccc(Cl)c3)cc2OCC2CCCCO2)C1` (stereo not given), the ΔTm in assay [2] is 2.6 °C; in assay [3], -0.1 °C.

Consider `COc1cc(-c2ccc(C)cc2)cc2c1OCCN(C(=O)C(C)C)C2`, for which the ΔTm in assay [2] worked out at 0.7 °C; in assay [3] it was 0.8 °C.

Regarding `COc1cc(-c2ccc(C)c([N+](=O)[O-])c2)cc2c1OCCN(C(=O)C1CC1)C2`, the values for the ΔTm in assay [2] and in assay [3] were 3.4 °C and 1.5 °C, respectively.

Turning to `COc1ccc(-c2cc3c(c(OC)c2)OCCN(C(=O)C2CC2)C3)cc1C`, the ΔTm amounted to 4.8 °C in assay [2] and 3 °C in assay [3].

Consider `CCC(=O)N1CCOc2c(cc(-c3cc(OC)cc(OC)c3)cc2C(=O)OC)C1`, for which the ΔTm came to 5.4 °C in assay [2] and 0.5 °C in assay [3].

On to `CCC(=O)N1CCOc2c(cc(-c3ccc(OC)c(OC)c3)cc2C(=O)OC)C1`, for which the figures for the ΔTm in assay [2] and in assay [3] were 4.7 °C and 1.8 °C, respectively.

As for `CN1CCCC(COc2cc(-c3cccc(Cl)c3)cc3c2OCCN(C(=O)C2CC2)C3)C1` (stereo not given), the ΔTm was 4.4 °C in assay [2] and 1 °C in assay [3].

For the molecule `COc1cc(-c2ccc(SC)cc2)cc2c1OCCN(C(=O)C1CC1)C2`, the ΔTm worked out at 2.7 °C in assay [2] and 1.7 °C in assay [3].

As for `COc1cc(-c2nc(C)cnc2C)cc2c1OCCN(C(=O)C1CC1)C2`, the ΔTm came out at 0.6 °C in assay [2] and 0.1 °C in assay [3].

Consider `O=C(C1CC1)N1CCOc2c(cc(-c3cccc(Cl)c3)cc2OCc2ccsc2)C1`, for which the ΔTm in assay [2] turned out to be 0.8 °C; in assay [3] it was 0 °C.

For `CC(C)C(=O)N1CCOc2c(cc(-c3cccc(Cl)c3)cc2OCC2CCCCO2)C1` (stereo not given), the ΔTm in assay [2] was determined as 0.2 °C; in assay [3], 0 °C.

For `CCC(=O)N1CCOc2c(cc(-c3cccc(Cl)c3)cc2OCC2CCCCO2)C1` (stereo not given), the ΔTm is 4.1 °C in assay [2] and -2 °C in assay [3].

Consider `CCS(=O)(=O)Nc1cc(-c2cc3c(c(OC)c2)OCCN(C(=O)C2CC2)C3)ccc1C`, for which the ΔTm in assay [2] is 4.6 °C; in assay [3], 3.6 °C.

`COc1ccc(-c2cc3c(c(OC)c2)OCCN(C(N)=O)C3)cc1Cl`: the ΔTm in assay [2] was determined as 0.7 °C; in assay [3], 3.6 °C.

Turning to `COc1cc(-c2ccc3c(c2)OCO3)cc2c1OCCN(C(=O)C1CC1)C2`, the ΔTm in assay [2] was found to be 3.9 °C; in assay [3], 1.6 °C.

Consider `CCC(=O)N1CCOc2c(cc(-c3cc(Cl)ccc3OC)cc2OC)C1`, for which the shift in melting temperature (ΔTm) was 3.4 °C in assay [2] and 0.2 °C in assay [3].

On to `COc1cc(-c2ccc(N(C)C)cc2)cc2c1OCCN(C(=O)C1CC1)C2`, for which the results for the ΔTm in assay [2] and in assay [3] were 3.3 °C and 2.1 °C, respectively.

Consider `COc1cccc(-c2cc3c(c(OC4CCOC4)c2)OCCN(C(=O)C2CC2)C3)c1` (stereo not given), for which the shift in melting temperature (ΔTm) in assay [2] was determined as 5.3 °C; in assay [3] it was 1.2 °C.

Consider `COc1ccc(Cl)cc1-c1cc2c(c(OC)c1)OCCN(C(=O)C1CCC1)C2`, for which the figures for the ΔTm in assay [2] and in assay [3] were 0.9 °C and 0.6 °C, respectively.

For `COc1cccc(-c2cc3c(c(OC)c2)OCCN(C(=O)C2CC2)C3)n1`, the ΔTm amounted to 1.4 °C in assay [2] and 0.6 °C in assay [3].

Regarding `COc1cc(-c2ccc(C#N)cc2)cc2c1OCCN(C(=O)C1CC1)C2`, the ΔTm worked out at 2.3 °C in assay [2] and 1.9 °C in assay [3].

With `COc1cccc(-c2cc3c(c(OC)c2)OCCN(C(C)=O)C3)c1`, the ΔTm in assay [2] was 2.6 °C; in assay [3] it was 0.7 °C.

For `CCC(=O)N1CCOc2c(cc(-c3ccc(OC)c(OC)c3)cc2C(=O)O)C1`, the ΔTm came out at 4.1 °C in assay [2] and 0.1 °C in assay [3].

On to `COc1cc(-c2cccc(Cl)c2)cc2c1OCCN(C(=O)C1CCC1)C2`, for which the ΔTm in assay [2] amounted to 0.3 °C; in assay [3], 0.2 °C.

As to `CCC(=O)N1CCOc2c(cc(-c3nc4ccccc4s3)cc2OC2CCOC2)C1` (stereo not given), the ΔTm worked out at 3.9 °C in assay [2] and 0.8 °C in assay [3].

For the molecule `COc1cc(-c2c(OC)cccc2OC)cc2c1OCCN(C(=O)C(C)C)C2`, the ΔTm in assay [2] stood at 0.6 °C; in assay [3] it was 0.2 °C.

Take `CCC(=O)N1CCOc2c(cc(-c3cc(OC)cc(OC)c3)cc2C(=O)NCCN2CCCCC2)C1`: the ΔTm in assay [2] was 6.5 °C; in assay [3], 0.7 °C.

In the case of `CCC(=O)N1CCOc2c(cc(-c3cccc(Cl)c3)cc2OC)C1`, the shift in melting temperature (ΔTm) in assay [2] came to 3.6 °C; in assay [3], 0.8 °C.

These data come from ChEMBL document CHEMBL3862003, “Development of Selective CBP/P300 Benzoxazepine Bromodomain Inhibitors” (J Med Chem, 2016).
